The test system of series [1] is Mus musculus. Briefly: Effective dose (ED50) was determined in sc Met (pentylenetetrazole) seizure threshold test; I = Inactive. It is filed as functional, organism-based. In outline: (§1)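 ADD Program screen in mice. Doses of 30, 100, 300 and 600 mg/kg were given, four animals per dose, with tests at 30 min and at 4 h. sc Met endpoint: no threshold seizure (single clonic spasm of 5 s) after an sc convulsant dose 99 of pentylenetetrazol. Rotorod assessed acute neurotoxicity. ED50/TD50 were estimated graphically; Litchfield-Wilcoxon 95% confidence limits were added for selected cases.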

The test system of series [2] is Mus musculus. The series is described as follows: Evaluated for seizure threshold test at a dose 25 mg/kg &MMT is the maximal metrazole threshold to tonic flexion; I = Inactive. It is filed as functional, organism-based. Also noted: dose 25 mg/kg. The method, boiled down:
(§2)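 0.5% pentylenetetrazol (with 0.9% NaCl and 0.001% heparin) was infused into a lateral tail vein at 6.31 μL/s. Time to 3 s of persistent clonus (MST) or hindlimb tonic flexion (MMT) was converted to mg/kg infused. Tested at 0.5 h (some at 4 h or 1 h). Results are % change from controls, by Student's t test.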

Series [3] has as its system Mus musculus. The series is described as follows: Evaluated for seizure threshold test at a dose 25 mg/kg &MST is the metrazole seizure threshold to persistent clonus; I = Inactive. The format is functional, organism-based. Also noted: dose 25 mg/kg. In outline:
as §2

Series [4] is filed under the species Mus musculus. Briefly: Compound was determined in rotarod test and expressed as TD50; I = Inactive. The format is ADME, organism-based. The settings on record: in vivo. In outline:
as §1
For orientation: In the rotarod test animals must keep their balance on a rotating rod.

The test system of series [5] is Mus musculus. The series is described as follows: Evaluated for seizure threshold test at a dose 600 mg/kg &MST is the metrazole seizure threshold to persistent clonus. It is filed as functional. The method, boiled down:
(§3)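 At 0.5 h (some at 1 or 4 h), 0.5% pentylenetetrazol in 0.9% NaCl with 0.001% heparin was infused into the tail vein at 6.31 μL/s. Time to 3 s persistent clonus (MST) or tonic flexion (MMT) was converted to mg/kg, reported as % change vs controls, Student's t test.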

In series [6] the test system is Mus musculus. Briefly: Evaluated for seizure threshold test at a dose 600 mg/kg &MMT is the maximal metrazole threshold to tonic flexion. It is filed as functional. In outline: as §2
Series [7] in a line: Compound was determined in rotarod test and expressed as TD50. The format is ADME, organism-based. The settings on record: mouse, in vivo. The method, boiled down: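 ADD Program screen in mice. Doses of 30, 100, 300 and 600 mg/kg were given, four animals per dose, with tests at 30 min and at 4 h. sc Met endpoint: no threshold seizure (single clonic spasm of 5 s) after an sc convulsant dose 99 of pentylenetetrazol. Rotorod assessed acute neurotoxicity.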

Series [8] concerns Mus musculus. The series is described as follows: Effective dose (ED50) was determined in sc Met (pentylenetetrazole) seizure threshold test. It is filed as functional. The method, boiled down:
as §1

Series [9] deals with GABA-A receptor; anion channel. Briefly: Binding affinity for umolar GABA-A central benzodiazepine receptor. It is filed as protein-complex assay, Mus musculus.
The test system of series [10] is GABA-A receptor; anion channel. The series is described as follows: Inhibition of binding to GABA-A central benzodiazepine receptor (Inactive). It is filed as protein-complex assay, Mus musculus.
Series [11] deals with Mus musculus. Briefly: Evaluated for seizure threshold test at a dose 300 mg/kg &MMT is the maximal metrazole threshold to tonic flexion; I = Inactive. It is filed as functional, organism-based. Also noted: dose 300 mg/kg. In outline: as §3
Series [12] has as its system Mus musculus. Briefly: Evaluated for seizure threshold test at a dose 300 mg/kg &MST is the metrazole seizure threshold to persistent clonus. The format is functional. The method, boiled down:
as §3

Series [13] concerns Mus musculus. The series is described as follows: Effective dose (ED50) was determined in sc Met (pentylenetetrazole) seizure threshold test; I = Inactive at all doses including 600 mg/kg. The format is functional, organism-based. Also noted: dose 600 mg/kg. The method, boiled down: as §1
In series [14] the test system is Mus musculus. The series is described as follows: Evaluated for seizure threshold test at a dose 300 mg/kg & MST is the metrazole seizure threshold to persistent clonus. It is filed as functional. In outline:
as §3

Series [15] has as its system Mus musculus. Briefly: Evaluated for seizure threshold test at a dose 100 mg/kg & MMT is the maximal metrazole threshold to tonic flexion; I - Inactive. The format is functional, organism-based. More on the design: dose 100 mg/kg. The method, boiled down:
as §2

The test system of series [16] is Mus musculus. Briefly: Evaluated for seizure threshold test at a dose 100 mg/kg & MST is the metrazole seizure threshold to persistent clonus. The format is functional. The method, boiled down: as §3
The subject of series [17] is Mus musculus. Briefly: Evaluated for seizure threshold test at a dose 300 mg/kg & MMT is the maximal metrazole threshold to tonic flexion; I - Inactive. The format is functional. In outline:
as §2

The subject of series [18] is Mus musculus. The series is described as follows: Evaluated for seizure threshold test at a dose 300 mg/kg &MMT is the maximal metrazole threshold to tonic flexion. It is filed as functional. In outline: as §2
Series [19] deals with Mus musculus. Briefly: Evaluated for seizure threshold test at a dose 300 mg/kg &MST is the metrazole seizure threshold to persistent clonus; NA - Inactive. The format is functional, organism-based. Also noted: dose 300 mg/kg. The method, boiled down:
as §2

A short description of series [20]: Compound was evaluated for median lethal dose. The format is ADME, organism-based. The following applies: mouse, in vivo.
For series [21], the system named is Mus musculus. The series is described as follows: Evaluated for seizure threshold test at a dose 30 mg/kg & MMT is the maximal metrazole threshold to tonic flexion; I = Inactive. It is filed as functional, organism-based. Also noted: dose 30 mg/kg. The method, boiled down:
as §2

In series [22] the test system is Mus musculus. Briefly: Evaluated for seizure threshold test at a dose 30 mg/kg & MST is the metrazole seizure threshold to persistent clonus. The format is functional. The method, boiled down: as §3

This is an account of results in ChEMBL document CHEMBL1122670, “Synthesis of previously inaccessible quinazolines and 1,4-benzodiazepines as potential anticonvulsants” (J Med Chem, 1984).

pKi: −log10 of the molar value. Activity calls are given as the source filed them.

The ED50 is the midpoint of the dose-response relation. As usually defined, the TD50 is the 50% point of the dose-response relation for the toxic effect studied. Read a low TD50 as harm at a small dose. In the case of `CC1N=CNc2c1cc(-c1ccccc1)c(-c1ccccc1)c2C#N` (stereo not given), the ED50 result with Mus musculus [1] is “inactive”. Besides, the Change result in the series on Mus musculus [2] and with Mus musculus [3] was “Not significant” throughout. In the series filed under Mus musculus [4], the TD50 result is recorded as “Not Active”.

On to `Cc1cc(C(=O)C2CC2)c(N)c(C#N)c1C`, for which the Change with Mus musculus [5] amounted to 23%; with Mus musculus [6], 37%. In addition, the TD50 in series [7] is more than 600 mg/kg. In the series on Mus musculus [8], this compound had an ED50 of 600 mg/kg.

A word on the pKi: it is the Ki on a negative log10 scale, so that one unit is a factor of ten. With `O=C1NC(=O)C(c2ccccc2)(c2ccccc2)N1` [PHENYTOIN], in series [9], the pKi was 3.81.

As to `Cc1cc2c(-c3ccccc3)nc(O)nc2c(C#N)c1C`, in the series with Mus musculus [1], the ED50 result is “inactive”. Moreover, the Change entry in the series with Mus musculus [2] and in the series with Mus musculus [3] was “Not significant” in each case. In the series filed under Mus musculus [4], the TD50 result is recorded as “Not Active”.

In the case of `Cc1cc(C(=O)c2ccccc2)c(N)c(C#N)c1C`, the ED50 entry in the series with Mus musculus [1] was “inactive”. Besides, the Change result in the series on Mus musculus [2] and with Mus musculus [3] was “Not significant” in each case. For the same compound, in the series listed under Mus musculus [4], the TD50 result was “Not Active”.

In series [7], `Cc1cc2c(C3CCCCC3)nc(O)nc2c(C#N)c1C` returned a TD50 of more than 600 mg/kg. Besides, in [10], the IC50 entry is reported as “Not Active”. In addition, the Change entry in the series on Mus musculus [11] is “inactive”. The compound further had an ED50 in the series with Mus musculus [8] of 260 mg/kg. Further, the Change with Mus musculus [12] turned out to be 44%.

With `Cc1cc2c(c(C#N)c1C)NC(=O)CN=C2C1CC1`, the TD50 in series [7] came to 600 mg/kg. Besides, in series [10], the IC50 entry is listed as “Not Active”. For the same compound, the Change result with Mus musculus [11] is “inactive”. In the series on Mus musculus [13], the ED50 result was “inactive”. Moreover, the Change in the series on Mus musculus [12] is given as 300%.

Take `CC(=O)c1cc(C)c(C)c(C#N)c1NC(=O)CBr`: the Change in the series on Mus musculus [14] is -22%; in the series on Mus musculus [15] it was “Not significant”; in the series on Mus musculus [16] it was -14%; in the series on Mus musculus [17], -17%. This compound showed a TD50 in [7] of 600 mg/kg. In the series on Mus musculus [8], the ED50 stood at 500 mg/kg.

Take `Cc1cc2c(c(C#N)c1C)NC=NC2C1CC1` (stereo not given): the ED50 result with Mus musculus [1] is “inactive”. Further, the Change entry in the series with Mus musculus [2] and in the series on Mus musculus [3] was “Not significant” each time. For the same compound, in the series filed under Mus musculus [4], the TD50 result is on record as “Not Active”.

Take `CC(=O)c1cc(-c2ccccc2)c(-c2ccccc2)c(C#N)c1N`: in the series with Mus musculus [18], the Change is recorded as 20%. Also, the TD50 in series [7] is more than 600 mg/kg. Besides, the ED50 with Mus musculus [8] stood at 260 mg/kg. The Change entry in the series with Mus musculus [19] is “inactive”.

Regarding `Cc1cc(C(=O)c2ccccc2)c(O)c(C#N)c1C`, the ED50 result in the series on Mus musculus [1] is “inactive”. Moreover, the Change entry in the series on Mus musculus [2] and with Mus musculus [3] was “Not significant” each time. Also, in the series filed under Mus musculus [4], the TD50 result is “Not Active”.

One may read the LD50 as the dose at which mortality reaches 50%. Higher therefore signals a less toxic substance. For `CC1=NCC(=O)Nc2c1cc(C)c(C)c2C#N`, in series [20], the LD50 stood at 150 mg/kg. The same compound came in with a TD50 in [7] of 70 mg/kg. The Change entry in the series on Mus musculus [21] was “Not significant”; in the series on Mus musculus [22], 30%. Besides, the ED50 entry in the series on Mus musculus [13] was “inactive”.
